Test results published in ChEMBL document CHEMBL1125654, “New inhibitors of human renin that contain novel replacements at the P2 site” (J Med Chem, 1991).

Columns and labels:
Renin [1] = target: T1, Renin (Homo sapiens, UniProt P00797); assay: Inhibitory activity against monkey plasma renin.; type: cell-free, Cercopithecidae; settings: target entry is the homologue from another species
T1 sequence (P00797 whole entry): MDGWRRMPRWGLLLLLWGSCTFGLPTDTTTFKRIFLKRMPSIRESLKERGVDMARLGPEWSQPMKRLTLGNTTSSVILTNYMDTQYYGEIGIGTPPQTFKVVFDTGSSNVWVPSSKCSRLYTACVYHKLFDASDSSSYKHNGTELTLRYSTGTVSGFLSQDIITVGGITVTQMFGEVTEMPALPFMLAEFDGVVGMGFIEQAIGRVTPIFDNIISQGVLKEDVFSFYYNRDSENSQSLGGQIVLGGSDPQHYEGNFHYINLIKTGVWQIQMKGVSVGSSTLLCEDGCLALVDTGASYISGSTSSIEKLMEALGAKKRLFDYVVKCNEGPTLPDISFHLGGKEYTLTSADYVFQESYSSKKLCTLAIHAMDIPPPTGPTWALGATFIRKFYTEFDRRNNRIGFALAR
How it was run: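 Plasma from salt-depleted, furosemide-treated monkeys (native renin and angiotensinogen) incubated with maleate buffer (pH 6.0), PMSF and inhibitor in DMSO for 60 min at 37 °C. Plasma renin activity was 3–8 ng AI/mL per h. Percent inhibition was taken vs DMSO vehicle tubes, and IC50 from six concentrations by nonlinear regression.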

Renin [2] = target: T1, Renin; assay: Inhibitory activity against human plasma renin; type: cell-free
[3] = Partition coefficient (logD7.4); settings: octanol/water

## CCC(C)CNC(=O)C[C@H](O)C(CC(C)C)NC(=O)C(Cc1cnc[nH]1)NC(=O)C(Cc1cccc2ccccc12)Cc1cccc2ccccc12 (stereo not given in full)
Renin [1]
  IC50: 0.085 µM
Renin [2]
  IC50: 0.061 µM

## CCC(C)CNC(=O)C[C@H](O)C(CC(C)C)NC(=O)C(CCCn1cccc1)NC(=O)C(Cc1cccc2ccccc12)Cc1cccc2ccccc12 (stereo not given in full)
[3]; pH 7.4, logD
  logD: 7.09
Renin [1]
  IC50: 0.39 µM
Renin [2]
  IC50: 0.54 µM

## CCC(C)CNC(=O)C[C@H](O)C(CC(C)C)NC(=O)C(CC#CCNC(=O)OCc1ccccc1)NC(=O)C(Cc1cccc2ccccc12)Cc1cccc2ccccc12 (stereo not given in full)
[3]; pH 7.4, logD
  logD: 7.37
Renin [1]
  IC50: 0.248 µM
Renin [2]
  IC50: 0.15 µM

## CNC(=S)NCC#CCC(NC(=O)C(Cc1cccc2ccccc12)Cc1cccc2ccccc12)C(=O)NC(CC1CCCCC1)[C@@H](O)CC(=O)N1CCOC(CCN)C1 (stereo not given in full)
[3]; pH 7.4, logD
  logD: 5.46
Renin [1]
  IC50: 0.048 µM

## CC(C)CC(NC(=O)C(CCCCNC(=O)OCc1ccccc1)NC(=O)C(Cc1ccccc1)NS(=O)(=O)N1CCOCC1)C(=O)C(F)(F)C(=O)N1CCOC(CCN)C1 (stereo not given)
[3]; pH 7.4, logD
  logD: 2.32
Renin [1]
  IC50: 0.0033 µM

## CC(C)(C)OC(=O)NCC#CCC(NC(=O)C(Cc1ccccc1)NS(=O)(=O)N1CCOCC1)C(=O)NC(CC1CCCCC1)[C@@H](O)CC(=O)N1CCOC(CCN)C1 (stereo in doubt; 61a)
[3]; pH 7.4
  logD: 3.96
Renin [1]
  IC50: 0.011 µM

## CCC(C)CNC(=O)C[C@H](O)C(CC(C)C)NC(=O)C(C/C=C\CNC(C)=O)NC(=O)C(Cc1cccc2ccccc12)Cc1cccc2ccccc12 (stereo not given in full)
[3]; pH 7.4, logD
  logD: 5.56
Renin [1]
  IC50: 0.1 µM

## CC(=O)NCC#CCC(NC(=O)C(Cc1ccccc1)NS(=O)(=O)N1CCOCC1)C(=O)NC(CC1CCCCC1)[C@@H](O)CC(=O)N1CCOC(CCN)C1 (stereo not given in full)
[3]; pH 7.4, logD
  logD: 2.12
Renin [1]
  IC50: 0.0005 µM

## NCCC1CN(C(=O)C[C@H](O)C(CC2CCCCC2)NC(=O)C(CC#CCNC=O)NC(=O)C(Cc2cccc3ccccc23)Cc2cccc3ccccc23)CCO1 (stereo not given in full)
[3]; pH 7.4, logD
  logD: 5.44
Renin [1]
  IC50: 0.0087 µM

## CNC(=S)NCCCCC(NC(=O)C(Cc1ccccc1)S(=O)(=O)C(C)(C)C)C(=O)NC(CC1CCCCC1)[C@@H](O)CC(=O)N1CCOC(CCN)C1 (stereo not given in full)
[3]; pH 7.4, logD
  logD: 2.64
Renin [1]
  IC50: 0.027 µM

## CC(C)CC(NC(=O)C(CCCC/N=C(/N)N[N+](=O)[O-])NC(=O)C(CC(=O)N1CCOCC1)Cc1cccc2ccccc12)[C@@H](O)CC(=O)N1CCOC(CCN)C1 (stereo not given in full)
[3]; pH 7.4
  logD: 1.95
Renin [1]
  IC50: 0.395 µM

## CNC(=S)NCCCCC(NC(=O)C(Cc1cccc2ccccc12)Cc1cccc2ccccc12)C(=O)NC(CC(C)C)[C@@H](O)CC(=O)N(C)OC (stereo not given in full)
[3]; pH 7.4, logD
  logD: 4.83
Renin [1]
  IC50: 10.6 µM

## CNC(=S)NCCCCC(NC(=O)C(Cc1cccc2ccccc12)Cc1cccc2ccccc12)C(=O)NC(CC(C)C)[C@@H](O)C(F)(F)C(=O)N1CCOC(CCN)C1 (stereo not given in full)
[3]; pH 7.4, logD
  logD: 5.5
Renin [1]
  IC50: 0.35 µM

## N=C(NCC#CCC(NC(=O)C(Cc1cccc2ccccc12)Cc1cccc2ccccc12)C(=O)NC(CC1CCCCC1)[C@@H](O)CC(=O)N1CCOC(CCN)C1)N[N+](=O)[O-] (stereo not given in full)
[3]; pH 7.4
  logD: 4.73
Renin [1]
  IC50: 0.012 µM

## C/N=C(\S)NCC#CCC(NC(=O)C(Cc1ccccc1)NS(=O)(=O)N1CCOCC1)C(=O)NC(CC1CCCCC1)[C@@H](O)CC(=O)N1CCOC(CCN)C1 (stereo not given in full)
[3]; pH 7.4, logD
  logD: 2.9
Renin [1]
  IC50: 0.0033 µM

## CS/C(=N\CCCCC(NC(=O)C(CC(=O)N1CCOCC1)Cc1cccc2ccccc12)C(=O)NC(CC(C)C)[C@@H](O)CC(=O)N1CCOC(CCN)C1)NC#N (stereo not given in full)
[3]; pH 7.4, logD
  logD: 1.68
Renin [1]
  IC50: 0.35 µM

## CS/C(=N\CCCCC(NC(=O)C(Cc1cccc2ccccc12)Cc1cccc2ccccc12)C(=O)NC(CC(C)C)[C@@H](O)CC(=O)N1CCOC(CCN)C1)NC#N (stereo not given in full)
[3]; pH 7.4, logD
  logD: 4.67
Renin [1]
  IC50: 0.09 µM

## C/N=C(\S)NCCCCC(NC(=O)C(Cc1ccccc1)NS(=O)(=O)N1CCOCC1)C(=O)NC(CC1CCCCC1)[C@H](O)C(F)(F)C(=O)N1CCOC(CCN)C1 (stereo not given in full)
[3]; pH 7.4, logD
  logD: 2.93
Renin [1]
  IC50: 0.0023 µM

## CC(C)(C)OC(=O)NCC#CCC(NC(=O)C(Cc1ccccc1)NS(=O)(=O)N1CCOCC1)C(=O)NC(CC1CCCCC1)[C@@H](O)CC(=O)N1CCOC(CCN)C1 (stereo in doubt; 61b)
[3]; pH 7.4, logD
  logD: 3.13
Renin [1]
  IC50: 0.7 µM
